# Measured values: ChEMBL document CHEMBL2417498, “Design and synthesis of 6,7-methylenedioxy-4-substituted phenylquinolin-2(1H)-one derivatives as novel anticancer agents that induce apoptosis with cell cycle arrest at G2/M phase” (Bioorg Med Chem, 2013)
# pIC50: −log10 of the molar value. Active and inactive are the calls of the source. The calls are words filed in the database; no cut-off is given here.
# Experiments:
# [1] = test system: A498; experiment: Cytotoxicity against human A498 cells after 48 hrs by MTT assay; format: functional, cell-based; conditions: A498, 48 h
# Outline: (§1)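 Log-phase tumour cells grown in RPMI-1640 with 10% FBS, penicillin/streptomycin and 1% L-glutamine at 37 °C, 5% CO2. Cells treated with vehicle or a range of concentrations for 48 h. Growth measured by MTT reduction, absorbance at 570 nm. IC50 is the concentration giving 50% proliferation inhibition, from 3 independent experiments.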
# [2] = Cytotoxicity against human H460 cells after 48 hrs by MTT assay; format: functional, cell-based; conditions: NCI-H460, 48 h; outline: as §1
# [3] = Cytotoxicity against human Hep3B cells after 48 hrs by MTT assay; format: functional, cell-based, Hep 3B2
# Outline: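 Detroit 551 normal skin cells and Hep 3B hepatoma cells grown in DMEM with 10% FBS, penicillin/streptomycin and 1% L-glutamine at 37 °C, 5% CO2. Log-phase cells treated with vehicle or a range of concentrations for 48 h. MTT reduction read at 570 nm. IC50 (50% proliferation inhibition) taken from 3 independent experiments.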
# [4] = test system: SK-OV-3; experiment: Cytotoxicity against human SKOV3 cells after 48 hrs by MTT assay; format: functional, cell-based; conditions: SK-OV-3, 48 h; outline: as §1
# [5] = test system: HL-60; experiment: Cytotoxicity against human HL60 cells after 48 hrs by MTT assay; format: functional, cell-based; conditions: HL-60, 48 h; outline: as §1
# [6] = test system: HL-60; experiment: Induction of apoptosis in human HL60 cells assessed as caspase3 cleavage at 0.25 to 1 uM by Western blot analysis; format: functional, cell-based
# Outline: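 HL-60 cells treated 24 h at the indicated concentrations, harvested, lysed (30 min on ice, 12,000 g spin), protein by Bradford; samples run on 10% SDS-PAGE, transferred to nitrocellulose, immunodetected by chemiluminescence.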
# [7] = test system: NCI-H460; experiment: Increase in CDK1 expression in human H460 cells after 24 hrs by Western blot analysis; format: functional, cell-based
# Outline: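 H460 cells exposed 24 h at the indicated concentrations; lysates cleared at 12,000 g, protein quantified by Bradford, resolved on 10% SDS-polyacrylamide gels, blotted to nitrocellulose and detected by chemiluminescence.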
# [8] = Cell cycle arrest in human H460 cells assessed as accumulation at G2/M phase at 5 uM after 24 hrs by propidium iodide staining-based FACS analysis (reference value: 10.73%); format: functional; conditions: NCI-H460
# Outline: (§2)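 H460 cells treated 24 h with 1.0, 2.5 or 5.0 µM; washed in PBS, fixed overnight in 70% ice-cold ethanol at −20 °C, stained 30 min in the dark with 0.1% Triton X-100, 0.2 mg/mL RNase and 20 µg/mL propidium iodide; DNA content by flow cytometry, phase distribution from histogram modelling.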
# [9] = Cell cycle arrest in human H460 cells assessed as accumulation at S phase at 2.5 uM after 24 hrs by propidium iodide staining-based FACS analysis (reference value: 43.08%); format: functional; conditions: NCI-H460; outline: as §2
# [10] = Cell cycle arrest in human H460 cells assessed as accumulation at G0/G1 phase at 5 uM after 24 hrs by propidium iodide staining-based FACS analysis (reference value: 46.19%); format: functional; conditions: NCI-H460; outline: as §2
# [11] = Cell cycle arrest in human H460 cells assessed as accumulation at G0/G1 phase at 2.5 uM after 24 hrs by propidium iodide staining-based FACS analysis (reference value: 46.19%); format: functional; conditions: NCI-H460; outline: as §2
# [12] = Cell cycle arrest in human H460 cells assessed as accumulation at G0/G1 phase at 1 uM after 24 hrs by propidium iodide staining-based FACS analysis (reference value: 46.19%); format: functional; conditions: NCI-H460; outline: as §2
# [13] = Cell cycle arrest in human H460 cells assessed as accumulation at sub G1 phase at 1 uM after 24 hrs by propidium iodide staining-based FACS analysis (reference value: 3.07%); format: functional; conditions: NCI-H460; outline: as §2
# [14] = test system: HL-60; experiment: Cell cycle arrest in human HL60 cells assessed as accumulation at G2/M phase at 0.5 uM after 24 hrs by propidium iodide staining-based FACS analysis (reference value: 10.51%); format: functional
# [15] = test system: HL-60; experiment: Cell cycle arrest in human HL60 cells assessed as accumulation at G2/M phase at 0.25 uM after 24 hrs by propidium iodide staining-based FACS analysis (reference value: 10.51%); format: functional
# [16] = test system: HL-60; experiment: Cell cycle arrest in human HL60 cells assessed as accumulation at S phase at 1 uM after 24 hrs by propidium iodide staining-based FACS analysis (reference value: 49.69%); format: functional
# [17] = test system: HL-60; experiment: Cell cycle arrest in human HL60 cells assessed as accumulation at S phase at 0.5 uM after 24 hrs by propidium iodide staining-based FACS analysis (reference value: 49.69%); format: functional
# [18] = test system: HL-60; experiment: Cell cycle arrest in human HL60 cells assessed as accumulation at S phase at 0.25 uM after 24 hrs by propidium iodide staining-based FACS analysis (reference value: 49.69%); format: functional
# [19] = test system: HL-60; experiment: Cell cycle arrest in human HL60 cells assessed as accumulation at G0/G1 phase at 1 uM after 24 hrs by propidium iodide staining-based FACS analysis (reference value: 39.80%); format: functional
# [20] = test system: HL-60; experiment: Cell cycle arrest in human HL60 cells assessed as accumulation at G0/G1 phase at 0.5 uM after 24 hrs by propidium iodide staining-based FACS analysis (reference value: 39.80%); format: functional
# [21] = test system: HL-60; experiment: Cell cycle arrest in human HL60 cells assessed as accumulation at G0/G1 phase at 0.25 uM after 24 hrs by propidium iodide staining-based FACS analysis (reference value: 39.80%); format: functional
# [22] = test system: HL-60; experiment: Cell cycle arrest in human HL60 cells assessed as accumulation at sub G1 phase at 1.0 uM after 24 hrs by propidium iodide staining-based FACS analysis (reference value: 0.35%); format: functional
# [23] = test system: HL-60; experiment: Cell cycle arrest in human HL60 cells assessed as accumulation at sub G1 phase at 0.25 uM after 24 hrs by propidium iodide staining-based FACS analysis (reference value: 0.35%); format: functional
# [24] = test system: NCI-H460; experiment: Induction of apoptosis in human H460 cells assessed as appearance of apoptotic bodies at 1 to 5 uM after 24 hrs by Hoechst 33258 staining-based microscopy; format: functional, cell-based
# Outline: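 H460 plated at 5×10⁴ cells/well and incubated 24 h with 1.0, 2.5 or 5.0 µM; stained with 5 µg/mL Hoechst 33258 for 10 min, washed twice in PBS, fixed in 4% paraformaldehyde 10 min at 25 °C; nuclei scored for chromatin condensation, fragmentation and apoptotic bodies by fluorescence microscopy; 0.1% DMSO control.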
# [25] = test system: HL-60; experiment: Induction of apoptosis in human HL60 cells assessed as appearance of apoptotic bodies at 0.25 to 1 uM after 24 hrs by Hoechst 33258 staining-based microscopy; format: functional, cell-based
# Outline: (§3)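 HL-60 seeded at 1×10⁵ cells/well, treated 24 h with 0.25, 0.5 or 1.0 µM; nuclei stained 10 min with 5 µg/mL Hoechst 33258, PBS-washed twice, fixed 10 min in 4% PFA at 25 °C; apoptotic morphology imaged by fluorescence microscopy against 0.1% DMSO-treated cells.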
# [26] = test system: HL-60; experiment: Induction of apoptosis in human HL60 cells assessed as appearance of nuclear fragmentation at 0.25 to 1 uM after 24 hrs by Hoechst 33258 staining-based microscopy; format: functional, cell-based; outline: as §3
# [27] = test system: HL-60; experiment: Induction of apoptosis in human HL60 cells assessed as chromatin condensation at 0.25 to 1 uM after 24 hrs by Hoechst 33258 staining-based microscopy; format: functional, cell-based; outline: as §3
smiles,measurement,setting,value
COc1ccc(-c2cc(=O)[nH]c3cc4c(cc23)OCO4)c(OC)c1,pIC50,[1],4.32
same,pIC50,[2],6.05
same,pIC50,[3],6.00
same,pIC50,[4],6.40
same,pIC50,[5],6.40
same,Activity,[6],Active
same,Activity,[7],Dose-dependent effect
same,Activity,[8],68.2%
same,Activity,[9],18.8%
same,Activity,[10],9.37%
same,Activity,[11],9.6%
same,Activity,[12],1.57%
same,Activity,[13],10.8%
same,Activity,[14],25.02%
same,Activity,[15],11.87%
same,Activity,[16],46.99%
same,Activity,[17],30.16%
same,Activity,[18],46.76%
same,Activity,[19],12.46%
same,Activity,[20],44.82%
same,Activity,[21],41.36%
same,Activity,[22],19.65%
same,Activity,[23],13.88%
same,Activity,[24],Active
same,Activity,[25],Active
same,Activity,[26],Active
same,Activity,[27],Active
